Assay outcomes (PubChem BioAssay)
Hits are enriched below; roughly 1.3% of the tested compounds scored in any of these assays.
Wee1 degr inh: Wee1 degradation inhibitors, primary screen, cell-based, HeLa, Wee1K328M-luciferase, luminescence. HeLa Luc-Wee1K328M stability; 100% = proteasome inhibitor MG132 effect. actives 1.2% (n = 220,000). reporter increase, % at 5 µM. AID 1321, 2008. Wee1-like protein kinase (Homo sapiens), P30291;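 active means activation above the mean of all tested compounds plus 3 SD, set per screening run, cut at about 8.8% in these data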;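 further: cells exposed to compound for 20 h before luminescence read; 0% = DMSO alone and 100% = MG132 at 30 µM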
Target sequence (P30291 whole entry K328M): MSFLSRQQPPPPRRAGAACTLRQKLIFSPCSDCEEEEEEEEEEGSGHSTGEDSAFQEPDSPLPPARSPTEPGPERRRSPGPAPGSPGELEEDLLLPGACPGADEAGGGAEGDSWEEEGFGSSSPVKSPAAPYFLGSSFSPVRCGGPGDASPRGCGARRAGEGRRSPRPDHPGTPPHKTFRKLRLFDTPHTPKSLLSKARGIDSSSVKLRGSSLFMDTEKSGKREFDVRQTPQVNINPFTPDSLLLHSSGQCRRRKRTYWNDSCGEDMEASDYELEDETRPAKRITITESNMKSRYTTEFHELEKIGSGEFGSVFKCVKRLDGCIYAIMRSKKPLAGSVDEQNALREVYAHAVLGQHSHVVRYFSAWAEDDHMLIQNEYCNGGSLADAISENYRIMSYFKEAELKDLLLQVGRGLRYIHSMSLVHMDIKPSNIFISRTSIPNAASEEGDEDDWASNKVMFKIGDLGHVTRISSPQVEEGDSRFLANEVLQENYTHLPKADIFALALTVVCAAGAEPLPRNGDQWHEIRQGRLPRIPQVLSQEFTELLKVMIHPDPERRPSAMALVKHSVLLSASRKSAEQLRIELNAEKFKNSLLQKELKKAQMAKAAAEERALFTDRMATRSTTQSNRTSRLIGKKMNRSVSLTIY
Mdm2 ligase inh: MDM2-luciferase reporter signal enhancers, primary screen, MDM2 E3 ligase inhibitor project, cell-based, luminescence, 1536-well; E3 ubiquitin-protein ligase Mdm2 (Homo sapiens), Q00987; cell-based MDM2 ubiquitination luciferase reporter, 2 h; 0 = plate control, 100 = twice control, blank-subtracted; signal enhancement, % at 5 µM; actives 0.11% (n = 210,000); AID 1230, 2008;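 active means signal enhancement of 30% or more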;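 further: luminescence tracks abundance of the self-degrading MDM2-luciferase fusion protein; higher signal means inhibition of MDM2 E3 ligase activity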
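Assay system: stable mammalian line carrying autodegrading MDM2–luciferase fusion reporter; amount: 2000 cells seeded into each well; buffer or medium: DMEM; benchmarks: plate control and blank wells; signal: luciferase luminescence; timing: 2 h compound exposure at 37 °C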
Hsp70 act: Hsp70 transcriptional activators, primary screen, cell-based, HeLa, Hsp70 promoter luciferase, luminescence, 10 µM; HeLa Hsp70 promoter luciferase reporter; scaled: vehicle 0, proteasome-inhibitor control 100%; activation, % at 10 µM; actives 0.04% (n = 200,000); AID 1203, 2008;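 active means activation above the mean across all tested compounds plus 3 SD, cutoff set per campaign, cut at about 5.5% in these data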;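 further: 100% = MG132 at 30 µM as the positive control and 0% = DMSO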
Pf gamet viab: late stage P. falciparum gametocyte viability inhibitors, primary screen, ATP luminescence, HTS. inhibition, % at 10.9 µM. P. falciparum stage V gametocytes, 24 h. actives 0.065% (n = 150,000);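 active means inhibition above the mean plus 3 SD of compounds within the control limits, set per campaign, cut at about 38% in these data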;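 further: 0% = DMSO wells and 100% = medium only without gametocytes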
Numbers without * were called inactive; . = not tested or not shown.

SMILES | Wee1 degr inh | Mdm2 ligase inh | Hsp70 act | Pf gamet viab
Cc1cc(C(=O)NNC(=O)c2ccc(S(=O)(=O)N(C)C)cc2)c(C)o1 | 9.5* | -9 | 0 | -14
O=C(Nc1ccc(Cl)cc1)c1ccc(-n2cccn2)c([N+](=O)[O-])c1 | -2 | 38* | 0 | .
Cc1nnc2ccc(N3CCN(C(=O)c4ccccc4)CC3)nn12 | 3 | -2 | 0 | .
CCOc1ccccc1N(C)C(=O)c1nn(-c2ccc(OC)cc2OC)c(=O)c2ccccc12 | -2 | -4 | 0 | -7
CC(=O)Nc1cc(C(=O)O)ccc1S(=O)(=O)c1ccc(C)cc1 | 9.2* | 2 | 0 | -17
Clc1ccc(CCNc2ncnc3c2nnn3Cc2ccccc2)cc1 | . | . | . | 8
CCCc1ccc(-c2cc(NC(=O)CSc3nnc(N)s3)n(-c3ccccc3)n2)cc1 | 10* | -4 | 0 | .
COc1ccc(-c2cn3cc(C)ccc3n2)cc1OC | 10* | -32 | 0 | 11
CC1=C(C)CC2C(C1)C(=O)c1ccc(Br)cc1S2(=O)=O (centres undefined) | . | . | . | 13
COc1ccccc1-c1cc(C(F)(F)F)nc(S(=O)(=O)CCCC(=O)Nc2cccnc2Cl)n1 | 0 | 43* | 0 | -22
Cc1noc(NS(=O)(=O)c2ccc(N/C=C/C(=O)c3cccnc3)cc2)c1C | -2 | -6 | 0 | .
CN1CCN(C(=O)CCC(=O)NCc2ccc(F)cc2)CC1 | . | . | . | -19
CC1=C(C(=O)OCC2CCCO2)C(c2coc3ccccc3c2=O)C2=C(CCCC2=O)N1 (centres undefined) | 0 | 6 | 0 | -3
NC(=S)NC1CC2CC1C1C=CCC21 (centres undefined) | 9.5* | -8 | . | -26
COc1ccc(/C=N/NC(N)=S)cc1OC(=O)c1cccc2ccccc12 | 1 | -19 | 0 | .
CN1CCC(=C2c3ccccc3C=Cc3ccccc32)CC1 | 9.7* | . | 0 | .
Brc1ccc(-c2cnc(-c3cccs3)o2)cc1 | 1 | 32* | 0 | .
CC(C)C1Oc2ccccc2N(CC(=O)N(Cc2ccccn2)CC2CCCO2)C1=O (centres undefined) | 9.2* | -16 | 0 | -20
CNc1oc(-c2cccc3ccccc23)nc1C#N | -3 | -3 | 0 | .
Cc1cc(NS(=O)(=O)c2ccc(NC(=O)Nc3ccc4c(c3)OCO4)cc2)no1 | 8.9* | -7 | 0 | .
COc1ccc(/C(N)=N/OC(=O)/C=C/c2ccccc2)cc1 | -1 | -20 | 0 | 1
CCOc1ccc(NC(=O)c2ccccc2C(=O)c2ccccc2)cc1OCC | . | . | . | -9
CCOc1ccc(-c2c(C)n([O-])c3c([n+]2=O)CCCCC3)cc1 | 8.9* | 1 | 0 | -7
NC(=O)COC(=O)CC1CC2CCC1C2 (centres undefined) | -4 | -24 | 0 | -3
Cc1ccc(C(c2nnnn2C2CCCC2)N2CCc3ccccc32)cc1 (centres undefined) | 9.1* | -2 | 0 | .
SMILES | Wee1 degr inh | Mdm2 ligase inh | Hsp70 act | Pf gamet viab
CCOC(=O)c1ccc(NC(=O)c2cc(F)c(F)cc2Cl)cc1 | 0 | -5 | 0 | -16
CC1(C)N([O-])C(c2ccccc2)=C[N+](=O)C1(C)C | 9.3* | -16 | 0 | -22
CCCN(CCC)C(=O)Nc1cc(Cl)ccc1OC | 1 | -6 | . | 10
Cc1ccn2cc(CNS(=O)(=O)c3ccc(Cl)s3)nc2c1 | 2 | -5 | 0 | .
CSc1nc2c(c(=O)[nH]1)C(c1cccs1)C1=C(CCCC1=O)N2 (centres undefined) | 0 | -2 | 0 | 11
COc1cc([N+](=O)[O-])ccc1NC(=O)CCCOc1ccccc1 | 3 | -16 | 0 | .
Cc1cccc(C(=O)n2c(=S)nc3cc(C)ccn32)c1 | 3 | -48 | . | 0
Cc1ccc(C)n1-c1sc2c(c1C#N)CCC(C)C2 (centres undefined) | 2 | -6 | 0 | 38*
CCC(C)NC(=O)C1CCN(C(=O)c2ccccc2)CC1 (centres undefined) | 1 | 6 | 0 | -34
C/C(=N\Nc1ccc(S(=O)(=O)N2CCOCC2)cc1[N+](=O)[O-])C(C)C | 3 | 5 | 0 | -5
COC(=O)c1cc(NC(=O)c2ccc(-c3ccccc3)cc2)ccc1Cl | -1 | -19 | 0 | 41*
CCCOC(=O)N[C@@H]1C(=O)N2C(C(=O)OCCC)=C(C)CS[C@H]12 | . | . | . | 18
COc1ccc(OCC(=O)N/N=C(\C)CC(=O)Nc2cccc([N+](=O)[O-])c2)cc1 | -2 | 32* | 0 | 10
O=[N+]([O-])c1ccc(/C=N/N=C/c2ccc([N+](=O)[O-])o2)o1 | -1 | 77* | 0 | -8
CN(C)c1ccc(/C=N/NC(=S)NCc2ccccc2)cc1 | 3 | -16 | 0 | -21
CC1(C)CC(=O)C2=C(C1)Nc1nc(SCCN3CCOCC3)[nH]c(=O)c1C2c1cccs1 (centres undefined) | 0 | 31* | -1 | -15
Cc1cc(C=O)c(O)cc1O | . | . | . | -3
N#Cc1cnc(SCC(=O)c2ccccc2)nc1N | 1 | -15 | 0 | .
COc1ccccc1C(=O)NCc1ccccc1 | 0 | -2 | 0 | 6
CCN(CC)c1ccc(/C=C2\C(=O)c3ccc(C(=O)O)cc3C2=O)cc1 | -3 | 79* | 0 | .
Cc1[nH]c2ccc(Cl)cc2c(=O)c1CN1CCCC1 | 1 | 35* | 0 | .
O=C(CSc1nc2ccccc2s1)NC1CCS(=O)(=O)C1 (centres undefined) | 11* | -8 | 0 | .
COc1ccc2[nH]c3c(N4CC(C)OC(C)C4)ncnc3c2c1 (centres undefined) | -1 | 35* | 0 | -56
O=C(COc1ccccc1)N/N=C/c1ccc(O[C@@H]2O[C@H](CO)[C@@H](O)[C@H](O)[C@H]2O)cc1 | 10* | -1 | 0 | 16
Cc1[nH]c(C)c2c(=O)n(-c3ccccc3)ncc12 | 14* | -10 | 0 | .
SMILES | Wee1 degr inh | Mdm2 ligase inh | Hsp70 act | Pf gamet viab
Cc1ccc2nc(C(O)C(O)c3nc4ccc(C)cc4[nH]3)[nH]c2c1 (centres undefined) | -1 | -18 | 1 | .
O=C1N=C(N2CCCC2)CN1c1ccccc1 | 1 | 0 | 1 | -6
O=C(NC(=S)Nc1ccc(CN2CCCCC2)cc1)c1ccco1 | -2 | -4 | 0 | -16
COc1ccc(/C=N/N2C(=O)c3ccccc3C2=O)cc1 | 2 | 3 | 0 | 57*
Cc1ccc(C(C(=O)NCc2ccco2)N(C(=O)Cc2cccs2)c2cccnc2)cc1 (centres undefined) | 0 | -28 | 0 | -3
CC(C)(CCO)NC(=S)NC1CC2C=CC1C2 (centres undefined) | -1 | -10 | . | -18
COCCN1C(=O)c2oc3cc(C)c(C)cc3c(=O)c2C1c1ccc(O)cc1 (centres undefined) | 9.1* | . | 0 | -1
COc1ccc(N2C(=O)CSC23C(=O)N2CCCc4cccc3c42)cc1 (centres undefined) | -2 | -2 | 0 | 42*
COc1cc(/C=C\C(=O)NCc2ccc3c(c2)cc(C)n3C)cc(OC)c1OC | 15* | . | 0 | .
COc1cc(/C=C2/CC/C(=C/c3ccc(O)c(OC)c3)C2=O)ccc1O | 10* | -1 | . | 15
